Screens as filed in PubChem.
CRFR2-BP ag: agonists of CRF-BP/CRF-R2 complex, primary screen, cell-based, HEK293, calcium dye fluorescence, uHTS; 350,000 compounds, 0.46% hits; AID 588473, 2011; activation, % at 13.2 µM; CRF-binding protein / CRF receptor 2 complex (human); calcium dye fluorescence (FLIPR); percent of saturating CRF peptide response;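 active = activation of at least 50%, plus an integration ratio under a set limit after plate pattern correction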
NRP1-CendR mod: modulators of CendR peptide binding to NRP-1, primary screen, biochemical, fluorescence polarization, uHTS; FAM-RPARPAR peptide binding to NRP-1; inhibition, % at 25 µM; 360,000 compounds, 0.85% hits; AID 602438, 2012;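 active = inhibition or corrected inhibition above about 18%, plus a signal ratio from 0.5 to 1.5, limit read from the data, passing the limit was not always enough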
Target sequence (O14786 whole entry, looked up): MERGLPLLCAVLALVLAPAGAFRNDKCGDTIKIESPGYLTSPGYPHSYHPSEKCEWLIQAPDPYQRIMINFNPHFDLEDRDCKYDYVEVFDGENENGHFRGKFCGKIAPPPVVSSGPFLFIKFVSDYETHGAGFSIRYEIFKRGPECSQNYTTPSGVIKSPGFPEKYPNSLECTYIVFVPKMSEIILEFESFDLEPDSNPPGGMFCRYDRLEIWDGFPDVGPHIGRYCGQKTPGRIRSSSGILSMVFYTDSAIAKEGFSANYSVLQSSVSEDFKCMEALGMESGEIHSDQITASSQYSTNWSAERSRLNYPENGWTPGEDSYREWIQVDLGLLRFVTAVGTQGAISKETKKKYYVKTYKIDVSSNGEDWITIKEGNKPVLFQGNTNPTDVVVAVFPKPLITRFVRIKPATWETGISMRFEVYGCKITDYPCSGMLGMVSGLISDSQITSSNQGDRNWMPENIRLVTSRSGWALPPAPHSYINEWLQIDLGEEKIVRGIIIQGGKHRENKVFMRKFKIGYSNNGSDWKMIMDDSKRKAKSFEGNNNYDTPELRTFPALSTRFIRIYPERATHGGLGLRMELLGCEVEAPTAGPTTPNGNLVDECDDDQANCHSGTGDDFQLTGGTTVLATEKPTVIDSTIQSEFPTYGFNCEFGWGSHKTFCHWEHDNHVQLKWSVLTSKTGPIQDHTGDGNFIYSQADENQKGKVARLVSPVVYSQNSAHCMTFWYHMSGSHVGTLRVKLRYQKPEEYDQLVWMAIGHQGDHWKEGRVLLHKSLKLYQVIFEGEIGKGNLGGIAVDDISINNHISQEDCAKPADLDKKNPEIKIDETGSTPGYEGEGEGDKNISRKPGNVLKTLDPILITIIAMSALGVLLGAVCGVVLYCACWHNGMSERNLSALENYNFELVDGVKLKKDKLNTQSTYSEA
Tn6 DDE FP: inhibitors of Tn6 peptide binding to fibrin DD(E), primary screen, biochemical, fluorescence polarization, human fibrin, Tn6 probe; AID 720509, 2013; inhibition, % at 8.3 µM; 370,000 compounds, 0.21% hits; Fibrin DD(E) TRITC-Tn6 fluorescence polarization displacement; Fibrinogen beta chain (Homo sapiens), P02675;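 active = inhibition above a per-campaign cutoff: mean of compounds within control limits plus 3 SD, cut at about 15% in these data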
CRFR2-BP antag: antagonists of CRF-BP/CRF-R2 complex, primary screen, cell-based, HEK293, calcium dye fluorescence, uHTS; CRF-induced calcium fluorescence; 350,000 compounds, 0.59% hits; inhibition, % at 11.8 µM;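 active = inhibition of the ligand-induced calcium signal above about 50% at the single tested concentration, limit read from the data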
DDE Tn7 FP inh: inhibitors of Tn7 peptide binding to fibrin DD(E), primary screen, biochemical, fluorescence polarization, human fibrin, Tn7 probe | 370,000 compounds, 0.13% hits | FP displacement of FITC-Tn7 peptide from fibrin DD(E); 0% = median of compound wells per plate | inhibition, % at 8.3 µM;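 active = inhibition above the mean of compounds falling within the control limits plus 3 SD of them, cut at about 14% in these data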
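Assay system: human fibrin DD(E) protein / Input: 2 µM fibrin DD(E) / Benchmarks: high control of 10 µM Aha-Tn7 peptide / Measured by: fluorescence polarization of the labelled Tn7 tracer / Medium: Tris buffer with calcium and detergent, pH 7.8 / Timing: 10 min compound pre-incubation, 3 h probe incubation at room temperature / Repeats: one replicate per compound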
proKLK7 act: proKLK7 zymogen activators, primary screen, biochemical, fluorescence intensity; Kallikrein-7 (Homo sapiens), P49862; purified proKLK7, EDANS-DABCYL substrate fluorescence; 100% is mature enzyme control, 0% vehicle; activation, % at 7 µM; 370,000 compounds, 0.9% hits;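 active = activation above the mean of all tested compounds plus 3 SD, computed per campaign excluding outliers beyond control limits, cut at about 13% in these data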
Hits are given with their value; - = inactive; . = no result given. Shown are actives, neighbours in structure and some others; about 2.9% of the full set was active somewhere.

SMILES	CRFR2-BP ag	NRP1-CendR mod	Tn6 DDE FP	CRFR2-BP antag	DDE Tn7 FP inh	proKLK7 act
O=C(CNC(=O)C12CC3CC(CC(C3)C1)C2)NC1=NCCS1	-	26	-	-	-	-
CC(=O)c1cc(F)c(N2CCN(C(=O)C(C)(C)C)CC2)cc1C	-	-	-	74	-	-
Cc1noc(C)c1S(=O)(=O)N(C)C[C@@H]1OCc2cnnn2CCCC(=O)N([C@@H](C)CO)C[C@@H]1C	.	.	-	.	-	-
Cc1cccnc1NC(=S)NC(=O)c1cncc(Br)c1	-	-	-	-	-	32
O=C(O)C1C2C=CC(O2)C1C(=O)Nc1ccc(S(=O)(=O)Nc2ccccc2)cc1 (stereo not drawn)	-	-	-	54	-	-
Cc1oc2c(CN3CCCC3)c(O)ccc2c(=O)c1-c1ccccc1	-	-	.	-	.	.
CCN(CC)C(=O)c1c(C)nc2ccccn12	-	-	.	85	.	.
Cc1nn(-c2ccccc2)c(Cl)c1CN(C(=O)CCl)c1ccc(Cl)cc1	-	-	-	78	-	-
CC1CCN(C(=O)c2nc[nH]c2C(=O)N2CCc3ccccc3C2)CC1	-	29	-	-	-	-
Cc1cccc(NC(=O)CN2C(=O)S/C(=C\c3cc(C)n(C)c3C)C2=O)c1	-	-	-	-	-	-
COc1ccc(Cn2cc(CN3[C@H](C)COc4cc(Br)ccc4S3(=O)=O)nn2)cc1	.	.	-	.	-	-
O=C(O)CC12CC3CC(C1)CC(n1ncc(NCC4CCCO4)c(Cl)c1=O)(C3)C2 (stereo not drawn)	-	25	-	-	-	-
O=C(Nc1ccccc1C(=O)Nc1ccccc1C(=O)O)c1ccccc1	-	-	-	53.2	-	-
CCOC(=O)C1=NOC(C(=O)NC2CCCC2)(C(=O)C2CC2)C1 (stereo not drawn)	.	.	-	.	-	-
Cc1ccccc1C(=O)N(C)[C@H]1C[C@H]2c3[nH]c4c(-c5ccccc5)cccc4c3CCN2C(=O)[C@H]1[C@H](C)O	.	.	-	.	-	-
CCCN1Cc2cccc(C(=O)NCc3cccs3)c2C1=O	-	-	-	58	-	-
COc1ccc(CNCC#CC2=CCCCC2)c(OC)c1	.	.	-	.	-	-
O=C1OCc2cc(NS(=O)(=O)c3cccs3)ccc21	-	-	-	-	-	-
CS(=O)(=O)c1ccc(Nc2nc(C(N)Cc3ccc(Cl)cc3)cs2)cc1 (stereo not drawn)	.	33.0	-	.	-	-
Cc1ccc(NS(=O)(=O)c2ccc(C(=O)NCc3cccnc3)cc2)cc1	-	20.9	-	-	-	-
Cc1cccc(N2C(=O)C(Cl)=C(Nc3c(C)n(C)n(-c4ccccc4)c3=O)C2=O)c1C	-	26.0	-	-	-	-
CCCCn1c(-c2cccs2)nc2oc3ccccc3c(=O)c2c1=O	-	20.0	-	-	-	-
CCCOC(=O)Nc1cc(OC)c(Cl)cc1OC	-	16.7	-	-	-	-
COC(=O)[C@]12C[C@H](CC(=O)NCC3CCCCC3)C(=O)N(Cc3ccc(Cl)cc3Cl)C1=C[C@H](COCc1ccccc1)O[C@@H]2C	.	.	-	.	-	-
O=C(O)/C=C/C(=O)Nc1ccc(OCc2ccccc2)cc1	-	22.1	-	-	-	-
SMILES	CRFR2-BP ag	NRP1-CendR mod	Tn6 DDE FP	CRFR2-BP antag	DDE Tn7 FP inh	proKLK7 act
Cn1c(=O)[nH]c(=O)c2c1nc(N1CCOCC1)n2CCCSc1ncccn1	-	22	-	-	-	-
COc1ccc(CNc2nc(SC)n[nH]2)cc1OC	-	-	-	-	-	-
COC(=O)C1=NN(c2ccccc2)C2(S1)SC(C(C)=O)=C(C)N2c1ccccc1 (stereo not drawn)	-	-	-	65.2	-	-
COC(=O)[C@]12C[C@H](CC(=O)NCCCCc3ccccc3)C(=O)N(CCc3ccc(OC)c(OC)c3)C1=C[C@H](COCc1ccccc1)O[C@@H]2C	.	.	-	.	-	-
O=C(c1cccc(Oc2ccccc2)c1)N1CCC(Oc2cccnc2)CC1	.	.	-	.	-	-
CCOC(=O)C[C@H]1c2ccc(C(F)(F)F)cc2S(=O)(=O)N1C(C)(C)C	-	22	-	-	-	-
COc1cccc(NS(=O)(=O)c2ccc(C)c(C(=O)N3CCCCC3)c2)c1	-	20	-	-	-	-
Cc1ccc(CNC(=O)COC(=O)c2c(C)noc2C)cc1	-	-	-	-	-	-
COc1cccc(C2=NNC(=NCc3ccccc3)SC2)c1	-	30.7	-	-	-	-
COc1ccc(N2CCN(CCCNC(=O)CCc3ccc(F)cc3)CC2)cc1	.	.	-	.	-	-
CCCS(=O)(=O)c1c(S(=O)(=O)CCC)c2cnccn2c1C(=O)c1ccc(OC)cc1	-	-	-	-	-	-
FC(F)(F)c1ccccc1NC(=S)OC1CCC12CCC(c1ccccc1)CC2 (stereo not drawn)	.	.	-	.	-	-
CCOc1ccc(Oc2c(Cl)cnn(Cc3cccc4ccccc34)c2=O)cc1	.	.	-	.	-	-
COc1cc2c(cc1OC)C(c1c(Cl)cccc1Cl)=NCC2	.	-	-	.	-	-
CNC(=O)CN(C1CCCCC1)S(=O)(=O)c1ccc(F)cc1	-	-	-	56	-	-
O=C(Nc1nc(-c2ccccc2)cs1)c1ccccc1NS(=O)(=O)c1ccc(F)cc1	65	-	-	101	-	-
CCC(C)c1ccc(S(=O)(=O)N2CCN(CC(O)COCC3CCCO3)CC2)cc1 (stereo not drawn)	-	-	-	64	-	-
CN(Cc1ccccc1Cl)C(=O)CN1C(=O)C2(OCCCO2)c2ccccc21	.	.	-	.	-	-
O=C(C(=O)N1CCC(CNC(=O)C2COc3ccccc3O2)CC1)c1cccs1 (stereo not drawn)	.	.	-	.	-	-
COc1ccc2c(c1)c(C(=O)O)c(C)n2-c1ccc(Cl)cc1	-	-	-	106	-	-
CCN=C1NC(c2ccc(C(F)(F)F)cc2)C(C(=O)OC)=C(C)N1Cc1ccccc1C(F)(F)F (stereo not drawn)	.	.	-	.	-	-
Cc1ccc(C)c2nc3sc(C(=O)N4CCCc5ccccc54)c(N)c3cc12	60	-	-	-	-	-
CC(=O)Nc1sc2c(c1-c1nc3ccccc3s1)CCN(C(C)C)C2	80.3	-	.	-	.	.
